These results are taken from PubChem BioAssay AID602246 (The Scripps Research Institute Molecular Screening Center, 2012).

Active and inactive are the calls of the source.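 Rule for the calls: active = t-test against the solvent control gives p below 0.05 and normalized ATPase activity falls by at least 10%; inactive = the rest.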

This assay can be described thus: RTF inhibitors lowering myofibrillar ATP hydrolysis – biochemical, absorbance, porcine cardiac myofibrils, powder samples, mechanism study for cardiac RTF inhibitor project, late-stage follow-up (AID 602246). Conditions: ATPase Pi absorbance 660 nm, at 10 µM, stronger effect = lower value. The procedure, abridged:
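material = porcine cardiac myofibrils | benchmarks = DMSO wells | measure = ATPase activity ratio, compound-well mean over DMSO-well mean | reagent = 3.02 mM ATP, EC50 calcium | timing = 5 min compound preincubation, then 7 min ATPase reaction, 25 °C | measured by = phosphate absorbance at 660 nm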
On to `O=C(O)c1ccc2c(c1)[C@@H]1C=CC[C@@H]1[C@H](c1ccccn1)N2`, for which the normalized ATPase activity is 0.982 (inactive). On to `NCCCCCCNS(=O)(=O)c1cccc2c(Cl)cccc12`, for which the normalized ATPase activity was 0.854 (active). Next, `O=C(O)c1cccc(-n2cccc2/C=C2/NC(=O)N(c3ccc(Cl)cc3)C2=O)c1`: 0.975 (inactive); `COc1cccc2c1NC(C(=O)O)C1CC=CC21` (stereo not given): 1.03 (inactive). In the case of `O=C(O)c1ccc2nc(-c3ccco3)c(-c3ccco3)nc2c1` it was 1.03 (inactive).
